This is one part of a sample in which hits are shown more often than they occur.
UPR CHOP act – apoptotic UPR (CHOP) activation. actives 0.34% (n = 330,000). AID 449763. CHO-CHOP luciferase reporter, luminescence; percent of tunicamycin response over DMSO baseline. activation, % at 10 µM;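 active = at 10 µM dose, activation of 40% or more, normalized to positive control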
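System: CHO CHOP reporter cells. Amount: 500 cells per well. Buffer or medium: F12 medium, 10% FBS. Compound dosing: one dose, 10 µM in 0.5% DMSO. Incubation: 6 h compound exposure at 37 °C after overnight seeding. Technique: Steady-Glo luciferase luminescence. Benchmarks: tunicamycin and DMSO controls.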
Fh CTSL1 inh – cathepsin L1 inhibition, PFM18AAP counter-screen | recombinant F. hepatica cathepsin L1, Z-Leu-Arg-MCA fluorescence | actives 0.49% (n = 300,000) | inhibition, % at 5.96 µM | AID 1906;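 active = inhibition above the mean of all tested compounds plus 3 SD, set per screening campaign, cut at about 17% in these data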
CHOP inh – CHOP inhibition in unfolded protein response; CHO-K1 CHOP-promoter luciferase, tunicamycin-induced, 15-18 h; inhibition, % at 10 µM; actives 3.8% (n = 220,000);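 active = compounds that reduced the stress-induced luciferase reporter signal by more than about 70% of percent inhibition, limit read from the data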
XBP1 UPR activ – adaptive UPR (XBP1) activation; CHO-XBP1 luciferase reporter, IRE1-XBP1 UPR activation, luminescence; percent of tunicamycin response, DMSO as zero; activation, % at 20 µM; actives 0.33% (n = 330,000);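 active = versus positive control, 20 µM dose yields 30% or more activation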
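Material: CHO cell line with stable XBP1 luciferase reporter; schedule: 16-18 h cell attachment at 37 °C, then 6 h compound exposure; signal: glow luminescence from Steady-Glo reagent; medium: serum-containing F12 medium, 10% FBS; benchmarks: tunicamycin 10 µg/mL and vehicle-only wells; read-out: percent activation relative to tunicamycin reference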
UCH37 DUB inh – inhibitors of human deubiquitinating enzyme UCH37; Q9Y5K5; purified proteasome/UCH37, Ub-AMC cleavage fluorescence; inhibition, % (test concentration not listed); actives 0.33% (n = 330,000);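 active = mean inhibition over replicate wells above about 20%, limit read from the data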
Target sequence (Q9Y5K5 whole entry, looked up): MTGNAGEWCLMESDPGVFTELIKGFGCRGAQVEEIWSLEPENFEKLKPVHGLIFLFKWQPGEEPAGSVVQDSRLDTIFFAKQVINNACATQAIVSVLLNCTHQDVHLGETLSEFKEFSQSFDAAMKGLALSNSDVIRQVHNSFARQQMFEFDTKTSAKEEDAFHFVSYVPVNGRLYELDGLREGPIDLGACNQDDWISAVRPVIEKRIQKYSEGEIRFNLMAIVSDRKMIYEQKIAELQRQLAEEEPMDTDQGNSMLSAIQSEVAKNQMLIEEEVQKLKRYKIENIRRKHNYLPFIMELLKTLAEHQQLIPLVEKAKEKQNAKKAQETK
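Test system – human UCH37 enzyme supplied as purified proteasome complex · Incubation – 30 min preincubation with enzyme, 25 min cleavage at room temperature · Detection – AMC fluorescence from Ub-AMC cleavage, excitation 355 nm, emission 460 nm · Benchmarks – no-proteasome wells (full inhibition) and compound-free wells (no inhibition)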
CHOP inh conf – confirmation of CHOP induction inhibitors; CHO-CHOP promoter luciferase reporter, tunicamycin-induced, luminescence; AID 504437; shares compounds with CHOP inh; inhibition, % at 10 µM; actives 45% (n = 2,100);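 active = mean of three repeat readings of reporter signal inhibition above a set limit, cut at about 70% in these data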
Numbers stand for hits; . = inactive; / = no result shown.

SMILES	UPR CHOP act	Fh CTSL1 inh	CHOP inh	XBP1 UPR activ	UCH37 DUB inh	CHOP inh conf
Cc1[nH]c(=O)[nH]c(=O)c1C=NNC(=O)CCCCCNC(=O)OC(C)(C)C	/	/	/	/	.	/
N#Cc1c(-c2ccccc2)cc(-c2ccc(O)cc2)nc1N	.	.	/	.	.	/
S=c1[nH]nc(-c2ccccc2Cl)n1N=C/C=C/c1ccco1	/	/	/	/	.	/
CCC(CC)NC(=O)Nc1cccc(C)c1C	.	.	.	.	.	/
Cc1cccc(C)c1NC(=O)COc1ccccc1C(=O)Nc1ccc(Br)cn1	.	.	106.3	.	.	101.5
COc1ccc(CC(=O)NN=C(C)CC(=O)Nc2cccc(F)c2)cc1	/	/	/	/	.	/
Cn1c(CCNC(=O)c2ccc(Cl)c(Cl)c2)nnc1SCc1ccc(Cl)c(Cl)c1	.	.	99.5	.	.	.
COc1cccc(C(=O)NCC(=O)NN=C(C)/C=C/c2ccccc2)c1	/	/	/	/	.	/
CCOc1ccc(C=NNC(=O)CCC(=O)Nc2ccc(F)cc2)cc1	/	/	/	/	.	/
O=C(NN=Cc1ccc(O)cc1O)c1ccc(NC(=O)C2CCCCC2)cc1	/	/	/	/	.	/
CCCCn1c(NS(=O)(=O)c2ccccc2)c(S(=O)(=O)c2ccc(C)cc2)c2nc3ccccc3nc21	/	.	99	/	.	76
c1ccc(CN2CCC(Nc3nc(-c4ccccc4)nc4ccccc34)CC2)cc1	.	.	102	.	.	.
CC1CCN(C(=O)/C(=C/c2ccccc2Cl)c2ccccc2)CC1	.	.	101	.	.	88
Cc1cccc(Nc2nc(N)c([N+](=O)[O-])c(N3CC(C)CC(C)C3)n2)c1 (stereo unspecified)	.	.	103	.	.	118
CC(CCc1ccc2c(c1)OCO2)=NNC(=O)c1ccc(C)cc1C	/	/	/	/	.	/
Cc1nn(Cc2ccc(Cl)cc2Cl)c(C)c1NC(=O)Cn1nc([N+](=O)[O-])c(Cl)c1C	.	.	100.1	.	.	.
COc1ccccc1NC(=O)c1c(N=Cc2ccccc2O)cnn1C	.	.	101	.	.	.
Cc1ccc(OCC(=O)N2N=C(C(F)(F)F)CC2(O)C(C)(C)C)cc1C (stereo unspecified)	.	.	103	.	.	116
O=C(COc1ccc(Cl)cc1Cl)NCCC1=CCCCC1	.	.	107	.	.	115
Cc1ccc(NC(=O)CSc2nc3ccccc3c3nc(CCc4c(C)n[nH]c4C)nn23)cc1F	.	.	108	.	.	79
Cc1cc(C)c2nc(C(F)(F)F)c(C#N)c(N)c2c1	.	.	106	.	.	116
Cc1c(C(=O)OC/C(O)=C(\C#N)c2nc3ccccc3[nH]2)oc2ccc(Br)cc12	.	.	103	.	.	.
Cc1occc1C(=O)NN=C/C(Br)=C/c1ccccc1	/	/	/	/	.	/
COc1ccc(C=NNC(=O)C[n+]2ccccc2)c(OC)c1	/	/	/	/	.	/
COc1ccc(C(=O)/C=C/C(=O)N(CC(=O)NCCC(C)C)Cc2cccs2)c(O)c1	/	/	106.2	/	.	112.6
SMILES	UPR CHOP act	Fh CTSL1 inh	CHOP inh	XBP1 UPR activ	UCH37 DUB inh	CHOP inh conf
COc1ccc2nc(Nc3nc(CSc4nc5ccccc5[nH]4)cc(=O)[nH]3)nc(C)c2c1	.	.	102.5	.	.	102.8
CS(=O)(=O)c1nc(-c2ccc(F)cc2)cc(C(F)(F)F)n1	/	/	106	/	.	110
C/C(O)=C/c1nc2ccccc2oc1=O	/	/	/	/	.	/
Cc1ccccc1N(C(=O)Cc1c[nH]c2ccccc12)C(C(=O)NC1CCCCC1)c1ccco1 (stereo unspecified)	.	.	102.9	.	.	.
CCOC(=O)CS(=O)(=O)c1nc(-c2ccc(F)cc2)cc(C(F)(F)F)n1	.	.	/	.	.	/
COc1ccc(N2CCN(C(=O)c3cc4c(s3)-c3ccccc3OC4)CC2)cc1	.	.	/	.	.	/
Cc1ccc(OCC(=O)N/N=C/c2cn[nH]c2-c2ccc(Cl)c(Cl)c2)cc1	.	.	99	.	/	72
O=C1NN=C(c2ccc(Cl)cc2)CC1c1cccc(Cl)c1 (stereo unspecified)	.	.	101.7	.	.	.
Cc1ccc(C(=O)Nc2nc3ccccc3c(=O)s2)cc1	.	.	102.4	.	.	.
Brc1ccc(C=Nn2cnnc2)s1	/	/	/	/	.	/
Cc1ccc(C(=O)/C=C\C(=O)c2ccc(C)cc2)cc1	/	.	102	/	.	.
CC1(c2ccccc2)CC(C)(C)N2C(=O)C3(C(C#N)=C(N)Oc4cc(O)ccc43)c3cccc1c32 (stereo unspecified)	.	.	106.4	.	.	104.1
COCc1cc(C=NNC(=O)Cc2ccc(Cl)cc2)ccc1OC	/	/	/	/	.	/
Cc1ccccc1OCC(=O)NCCC1=CCCCC1	.	.	.	.	/	/
CC(=NNc1cc(Cl)nc(C)n1)c1ccccc1	/	/	/	/	.	/
ON=C1CC2(Cc3nonc31)OCCO2	/	/	/	/	.	/
COc1ccc(NC2=C(Cl)C(=O)N(CCc3ccccc3)C2=O)cc1	.	.	.	.	.	/
Cc1ccccc1NC(C)C(=O)NN=Cc1ccccc1OCc1cccc(Br)c1 (stereo unspecified)	/	/	/	/	.	/
CC(=NNC(=O)CSCc1cccc(Br)c1)c1ccc([N+](=O)[O-])cc1	/	/	/	/	.	/
Cc1cccc(C(=O)NC(=S)NNC(=O)c2cccs2)c1	.	.	.	.	.	/
Cc1c(C=NNC(=O)C2COc3ccc(C(C)(C)C)cc3O2)c2ccccc2n1C (stereo unspecified)	/	/	/	/	.	/
CN(C(=O)c1ccco1)c1nc(-c2ccccc2)cs1	.	.	/	.	/	/
CCOC(=O)NN=C/C(Cl)=C/c1ccccc1	/	/	/	/	.	/
Cc1n[nH]c(C)c1CCC(=O)NN=Cc1cccc([N+](=O)[O-])c1	/	/	/	/	.	/
CC(=O)Nc1ccc(C(=O)N/N=C/c2cc(Br)cc(Br)c2O)cc1	.	.	104.6	.	/	.
SMILES	UPR CHOP act	Fh CTSL1 inh	CHOP inh	XBP1 UPR activ	UCH37 DUB inh	CHOP inh conf
CCC(=NNC(=O)OC)c1ccc(OC(F)F)cc1	/	/	/	/	.	/
CCCCCCOC(=O)Nc1ccc(S(=O)(=O)Nc2cccc([N+](=O)[O-])c2)cc1	.	.	106.3	.	.	109.9
O=C(CCl)Nc1cccc(Oc2ccccc2)c1	.	43	107	.	.	.
Cc1ccc(C(=O)Nc2cnc3ccccc3c2)cc1	.	.	98.4	.	.	117.2
O=C(Nc1sc2c(c1C(=O)O)CCC2)c1ccccc1Cl	.	.	/	.	.	/
Fc1ccccc1C=NNc1nn[nH]n1	/	/	/	/	.	/
O=C(CNC1CCCCCC1)Nc1ccccc1N1CCCCC1	.	.	98	.	.	94
CCOC(=O)/C=C/S(=O)(=O)c1ccc(NC(C)=O)cc1	.	.	/	.	.	120.6

High-throughput results as filed in PubChem BioAssay.
